From ChEMBL document CHEMBL1122688, “Antimycotic azoles. 7. Synthesis and antifungal properties of a series of novel triazol-3-ones” (1984)

Tests used:
Aspergillus fumigatus = experiment: In vitro antifungal activity against Aspergillus fumigatus; assay type: functional
Outline: (§1)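 Fungal growth-inhibition screen (Godefroi method) against dermatophytes, yeasts, moulds and other fungi. The value is the lowest concentration (µg/mL) giving total inhibition of growth, tested up to 100 µg/mL.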

Candida albicans = experiment: In vitro antifungal activity against Candida albicans; assay type: functional; outline: as §1
Candida tropicalis = experiment: In vitro antifungal activity against Candida tropicalis; assay type: functional; outline: as §1
Cryptococcus neoformans = experiment: In vitro antifungal activity against Cryptococcus neoformans; assay type: functional; outline: as §1
Microsporum canis = experiment: In vitro antifungal activity against Microsporum canis; assay type: functional; outline: as §1
[1] = In vitro antifungal activity against Mucor sp; assay type: functional; outline: as §1
Phialophora verrucosa = experiment: In vitro antifungal activity against Phialophora verrucosa; assay type: functional; outline: as §1
Saprolegnia = experiment: In vitro antifungal activity against Saprolegnia sp; assay type: functional; outline: as §1
Sporothrix schenckii = experiment: In vitro antifungal activity against Sporothrix schenck ii; assay type: functional; outline: as §1
Trichophyton benhamiae = experiment: In vitro antifungal activity against Trichophyton mentagrophytes; assay type: functional, Arthroderma benhamiae; outline: as §1
Trichophyton rubrum = experiment: In vitro antifungal activity against Trichophyton rubrum; assay type: functional; outline: as §1
[2] = In vivo activity against microsporosis guinea pig, measured as the ratio of animals cured/animals infected (C/I) at dose 10 mg/kg; C/I = 5/6; assay type: functional
[3] = In vivo activity against microsporosis guinea pig, measured as the ratio of animals cured/animals infected (C/I) at dose 1.25 mg/kg; C/I = 0/6; assay type: functional
[4] = In vivo activity against microsporosis guinea pig, measured as the ratio of animals cured/animals infected (C/I) at dose 2.5 mg/kg; C/I = 1/6; assay type: functional
[5] = In vivo activity against vaginal candidoses in rats, measured as the ratio of animals cured/animals infected (C/I) at dose 2.5 mg/kg; C/I = 1/6; assay type: functional
[6] = In vivo activity against microsporosis guinea pig, measured as the ratio of animals cured/animals infected (C/I) at dose 10 mg/kg; C/I = 2/4; assay type: functional
[7] = In vivo activity against microsporosis guinea pig, measured as the ratio of animals cured/animals infected (C/I) at dose 2.5 mg/kg; C/I = 0/2; assay type: functional
[8] = In vivo activity against vaginal candidoses in rats, measured as the ratio of animals cured/animals infected (C/I) at dose 2.5 mg/kg; C/I = 0/2; assay type: functional
[9] = In vivo activity against vaginal candidoses in rats, measured as the ratio of animals cured/animals infected (C/I) at dose 2.5 mg/kg; C/I = 4/6; assay type: functional
[10] = In vivo activity against vaginal candidoses in rats, measured as the ratio of animals cured/animals infected (C/I) at dose 1.25 mg/kg; C/I = 0/2; assay type: functional
[11] = In vivo activity against vaginal candidoses in rats, measured as the ratio of animals cured/animals infected (C/I) at dose 10 mg/kg; C/I = 4/4; assay type: functional
[12] = In vivo activity against microsporosis guinea pig, measured as the ratio of animals cured/animals infected (C/I) at dose 10 mg/kg; C/I = 1/2; assay type: functional
[13] = In vivo activity against microsporosis guinea pig, measured as the ratio of animals cured/animals infected (C/I) at dose 10 mg/kg; C/I = 2/6; assay type: functional
[14] = In vivo activity against microsporosis guinea pig, measured as the ratio of animals cured/animals infected (C/I) at dose 1.25 mg/kg; C/I = 0/8; assay type: functional
[15] = In vivo activity against microsporosis guinea pig, measured as the ratio of animals cured/animals infected (C/I) at dose 2.5 mg/kg; C/I = 0/8; assay type: functional
[16] = In vivo activity against vaginal candidoses in rats, measured as the ratio of animals cured/animals infected (C/I) at dose 2.5 mg/kg; C/I = 6/6; assay type: functional
[17] = In vivo activity against vaginal candidoses in rats, measured as the ratio of animals cured/animals infected (C/I) at dose 0.63 mg/kg; C/I = 4/11; assay type: functional
[18] = In vivo activity against vaginal candidoses in rats, measured as the ratio of animals cured/animals infected (C/I) at dose 1.25 mg/kg; C/I = 6/6; assay type: functional
Rattus norvegicus [19] = experiment: In vivo activity against vaginal candidoses in rats, measured as the ratio of animals cured/animals infected (C/I) at dose 1.25 mg/kg; C/I = 3/12; assay type: functional
[20] = In vivo activity against microsporosis guinea pig, measured as the ratio of animals cured/animals infected (C/I) at dose 10 mg/kg; C/I = 4/4; assay type: functional
[21] = In vivo activity against microsporosis guinea pig, measured as the ratio of animals cured/animals infected (C/I) at dose 2.5 mg/kg; C/I = 2/6; assay type: functional
[22] = In vivo activity against vaginal candidoses in rats, measured as the ratio of animals cured/animals infected (C/I) at dose 2.5 mg/kg; C/I = 4/11; assay type: functional
[23] = In vivo activity against vaginal candidoses in rats, measured as the ratio of animals cured/animals infected (C/I) at dose 0.63 mg/kg; C/I = 0/4; assay type: functional
[24] = In vivo activity against vaginal candidoses in rats, measured as the ratio of animals cured/animals infected (C/I) at dose 10 mg/kg; C/I = 5/6; assay type: functional
Rattus norvegicus [25] = experiment: In vivo activity against vaginal candidoses in rats, measured as the ratio of animals cured/animals infected (C/I) at dose 1.25 mg/kg; C/I = 16/18; assay type: functional
[26] = In vivo activity against microsporosis guinea pig, measured as the ratio of animals cured/animals infected (C/I) at dose 10 mg/kg; C/I = 4/8; assay type: functional
[27] = In vivo activity against microsporosis guinea pig, measured as the ratio of animals cured/animals infected (C/I) at dose 2.5 mg/kg; C/I = 3/10; assay type: functional
[28] = In vivo activity against vaginal candidoses in rats, measured as the ratio of animals cured/animals infected (C/I) at dose 0.63 mg/kg; C/I = 4/12; assay type: functional
[29] = In vivo activity against vaginal candidoses in rats, measured as the ratio of animals cured/animals infected (C/I) at dose 2.5 mg/kg; C/I = 13/15; assay type: functional
[30] = In vivo activity against vaginal candidoses in rats, measured as the ratio of animals cured/animals infected (C/I) at dose 10 mg/kg; C/I = 10/12; assay type: functional

Row | SMILES | Inhibition (Aspergillus fumigatus) [µg/mL] | Inhibition (Candida albicans) [µg/mL] | Inhibition (Candida tropicalis) [µg/mL] | Inhibition (Cryptococcus neoformans) [µg/mL] | Inhibition (Microsporum canis) [µg/mL] | Inhibition [1] [µg/mL] | Inhibition (Phialophora verrucosa) [µg/mL] | Inhibition (Saprolegnia) [µg/mL] | Inhibition (Sporothrix schenckii) [µg/mL] | Inhibition (Trichophyton benhamiae) [µg/mL] | Inhibition (Trichophyton rubrum) [µg/mL] | C/I ratio [8] | also measured
1 | Cc1nn(C(C)C)c(=O)n1-c1ccc(N2CCN(c3ccc(OC[C@@H]4COC(Cn5ccnc5)(c5ccc(Cl)cc5Cl)O4)cc3)CC2)cc1 (stereo partly drawn) | >100 | 100 | 1 | >100 | >100 | >100 | >100 | >100 | >100 | 100 | >100 |  | C/I ratio [2]: 0.833; C/I ratio [3]: 0; C/I ratio [4]: 1; C/I ratio [5]: 1
2 | CC(C)n1ncn(-c2ccc(N3CCN(c4ccc(OC[C@@H]5COC(Cn6ccnc6)(c6ccc(Cl)cc6Cl)O5)cc4)CC3)cc2)c1=O (stereo partly drawn) | >100 | 100 | 100 | >100 | >100 | >100 | >100 | >100 | >100 | 100 | 100 | 0 | C/I ratio [6]: 0.5; C/I ratio [7]: 0
3 | CCCCn1ncn(-c2ccc(N3CCN(c4ccc(OC[C@@H]5COC(Cn6ccnc6)(c6ccc(Cl)cc6Cl)O5)cc4)CC3)cc2)c1=O (stereo partly drawn) | >100 | 100 | 100 | >100 | >100 | >100 | >100 | >100 | >100 | 100 | 10 |  | C/I ratio [9]: 4; C/I ratio [10]: 0
4 | CCCn1ncn(-c2ccc(N3CCN(c4ccc(OC[C@@H]5COC(Cn6ccnc6)(c6ccc(Cl)cc6Cl)O5)cc4)CC3)cc2)c1=O (stereo partly drawn) | >100 | >100 | >100 | >100 | >100 | >100 | >100 | >100 | >100 | 100 | 100 | 0 | C/I ratio [11]: 1
5 | CCC(C)n1ncn(-c2ccc(N3CCN(c4ccc(OC[C@@H]5COC(Cn6ccnc6)(c6ccc(Cl)cc6Cl)O5)cc4)CC3)cc2)c1=O (stereo partly drawn) | 100 | >100 | 1 | 10 | >100 | >100 | 100 | >100 | >100 | 1 | 1 |  | C/I ratio [12]: 1
6 | CC(C)CCn1ncn(-c2ccc(N3CCN(c4ccc(OC[C@@H]5COC(Cn6cncn6)(c6ccc(Cl)cc6Cl)O5)cc4)CC3)cc2)c1=O (stereo partly drawn) | >100 | 100 | >100 | >100 | >100 | >100 | >100 | >100 | >100 | 100 | >100 | 0 | C/I ratio [12]: 1
7 | Cc1nn(CC(C)C)c(=O)n1-c1ccc(N2CCN(c3ccc(OC[C@@H]4COC(Cn5cncn5)(c5ccc(Cl)cc5Cl)O4)cc3)CC2)cc1 (stereo partly drawn) | >100 | 100 | 1 | 100 | >100 | > 100 | >100 | >100 | >100 | 10 | >100 |  | C/I ratio [13]: 0.333; C/I ratio [14]: 0; C/I ratio [15]: 0; C/I ratio [16]: 1; C/I ratio [17]: 0.364; C/I ratio [18]: 1
8 | Cn1ncn(-c2ccc(N3CCN(c4ccc(OC[C@@H]5COC(Cn6ccnc6)(c6ccc(Cl)cc6Cl)O5)cc4)CC3)cc2)c1=O (stereo partly drawn) | 100 | >100 | 1 | 1 | >100 | >100 | >100 | 100 | >100 | 1 | 1 |  | C/I ratio (Rattus norvegicus [19]): 0.25; C/I ratio [20]: 1; C/I ratio [3]: 0; C/I ratio [21]: 0.333; C/I ratio [22]: 0.364; C/I ratio [23]: 0; C/I ratio [24]: 0.833
9 | CCn1ncn(-c2ccc(N3CCN(c4ccc(OC[C@@H]5COC(Cn6cncn6)(c6ccc(Cl)cc6Cl)O5)cc4)CC3)cc2)c1=O (stereo partly drawn) | >100 | 100 | 1 | 10 | >100 | >100 | >100 | >100 | >100 | 1 | 1 |  | C/I ratio (Rattus norvegicus [25]): 16; C/I ratio [26]: 0.5; C/I ratio [14]: 0; C/I ratio [27]: 0.3; C/I ratio [28]: 4; C/I ratio [29]: 0.867; C/I ratio [30]: 0.833
